Data: ChEMBL document CHEMBL1156352, “New antiviral cassane furanoditerpenes from Caesalpinia minax” (J Nat Prod, 2001)
Converted amounts (≈) assume the structure as drawn.

Legend:
[1] = test system: Human respirovirus 3; assay: Antiviral activity against Parainfluenza virus type 3 infected in human Hep2 cells assessed as inhibition of virus-induced cytopathogenic effect; format: functional, organism-based; settings: Human respirovirus 3, HEp-2
Method in brief: (§1)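 Run in 96-well plates on Hep-2 cell monolayers, with ribavirin as positive control and an untreated infection control. Para3 virus suspension was added and CPE was scored under an inverted microscope. IC50 was the concentration that reduced CPE by 50% relative to virus control. TC50 was the concentration giving 50% cytotoxic effect.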

[2] = Cytotoxicity against human Hep2 cells; format: cell-based, HEp-2; settings: read-out: LC50 (the source's name)
[3] = Therapeutic index, ratio of TC50 for human Hep2 cells to IC50 for Parainfluenza virus type 3; format: cell-based, HEp-2; settings: read-out: TI; method in brief: as §1

Question: With C=C1c2ccoc2C[C@H]2[C@H]1[C@@H](OC(C)=O)[C@H](OC(C)=O)[C@@]1(O)C(C)(C)CC[C@H](OC(C)=O)[C@]21C [CAESALAMIN C] as the compound, how does the IC50 [1] read?
Answer: Its IC50 is 8.2 µg/mL (≈ 17.3 µM).

Question: What about the CC50 [2] of the same compound?
Answer: The CC50 was 196 µg/mL (≈ 414 µM).

Question: And the selectivity ratio [3]?
Answer: Its selectivity ratio is 23.9.

Question: Which IC50 [1] does the source give for CC(=O)O[C@@H]1[C@@H]2[C@H](Cc3occc3[C@]2(C)O)[C@@]2(C)[C@@H](OC(C)=O)CCC(C)(C)[C@]2(O)[C@H]1OC(C)=O [CAESALMIN D] here?
Answer: The IC50 was 9.6 µg/mL (≈ 19.5 µM).

Question: What about the CC50 [2] of the same compound?
Answer: Its CC50 is 182 µg/mL (≈ 370 µM).

Question: What about the selectivity ratio [3] of the same compound?
Answer: The selectivity ratio was 19.1.

Question: For CC(=O)O[C@@H]1[C@@H]2[C@H](Cc3occc3[C@@]2(C)O)[C@@]2(C)[C@@H](OC(C)=O)CCC(C)(C)[C@]2(O)[C@H]1OC(C)=O [CAESALMIN E], which IC50 [1] is on record?
Answer: Its IC50 is 10.3 µg/mL (≈ 20.9 µM).

Question: And the CC50 [2]?
Answer: The CC50 was 165 µg/mL (≈ 335 µM).

Question: What about the selectivity ratio [3] of the same compound?
Answer: The selectivity ratio was 16.

Question: Which IC50 [1] does the source give for CO[C@]1(C)c2ccoc2C[C@H]2C1[C@@H](OC(C)=O)[C@H](OC(C)=O)[C@@]1(O)C(C)(C)CC[C@H](OC(C)=O)[C@]21C (stereo partly drawn) [CAESALMIN F] here?
Answer: Its IC50 is 7.8 µg/mL (≈ 15.4 µM).

Question: What about the CC50 [2] of the same compound?
Answer: The CC50 was 136 µg/mL (≈ 269 µM).

Question: What about the selectivity ratio [3] of the same compound?
Answer: The selectivity ratio was 17.5.

Question: Which IC50 [1] does the source give for CC1(C)CC[C@H](O)[C@]2(C)[C@H]3Cc4occc4[C@H]4C(=O)O[C@@H](C[C@@]12O)[C@@H]43 [CAESALMIN G] here?
Answer: The IC50 was 14.8 µg/mL (≈ 42.7 µM).

Question: What about the CC50 [2] of the same compound?
Answer: The CC50 was 44.7 µg/mL (≈ 129 µM).

Question: What about the selectivity ratio [3] of the same compound?
Answer: Its selectivity ratio is 3.

Question: Which IC50 [1] does the source give for CC[C@H](/C=C/[C@@H](C)[C@H]1CC[C@H]2[C@@H]3CC=C4C[C@@H](O)CC[C@]4(C)[C@H]3CC[C@]12C)C(C)C [STIGMASTEROL] here?
Answer: The IC50 was 37.5 µg/mL (≈ 90.9 µM).

Question: And the CC50 [2]?
Answer: Its CC50 is 137 µg/mL (≈ 331 µM).

Question: And the selectivity ratio [3]?
Answer: The selectivity ratio was 3.6.
